Laboratory results taken from publication PMC3162150 (Cancer Chemotherapy and Pharmacology, 2011).
“And” between values parts separate entries of the source, which are not always exact repeats. Equal entries are not always repeated. Where two headings read alike, the source gives them in different places. Each block holds one compound with its values, some of them ahead of it.

Legend:
[1] = cited from earlier work
[2] = tested on: human cytochrome P450 CYP3A4; settings: in vitro; minor involvement of CYP2D6 and CYP2C19; no reference given; cited from earlier work
[3] = 12-lead ECG monitoring during the core phase
[4] = type: in vivo, human
Method in brief: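 Patients took 20 mg of the oral test compound each Monday, Wednesday and Friday from day 15 (extension phase) until disease progression or withdrawal. Before that, in cycle 1, they had single 20 mg doses on day 1 and day 8; the day 8 dose followed a CYP3A inhibitor given at 400 mg once daily on days 5–9. Laboratory assessments were done weekly during the extension.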

[5] = Adverse events and laboratory safety assessment; type: in vivo, human
[6] = type: in vivo, human; settings: for AUC0–∞ ratio (90% CI), panobinostat + ketoconazole / panobinostat alone / C max ratio (90% CI), panobinostat + ketoconazole / panobinostat alone: geometric mean ratio; for CL/F: geometric mean
[7] = cited from earlier work; remark: listed apart in the source
[8] = tested on: CYP3A; assay: Estimate of fraction of panobinostat cleared by CYP3A from AUC ratio; type: in vivo, human
[9] = period 1 (panobinostat only), N = 14
[10] = period 3 (concomitant panobinostat and ketoconazole), N = 14
[11] = extension phase, panobinostat 20 mg MWF, 13 patients
[12] = 20 mg panobinostat, ketoconazole 400 mg
[13] = 20 mg panobinostat, ketoconazole 400 mg, listed as panobinostat
[14] = ref personal communication Margaret M Woo, Novartis
[15] = period 2 (ketoconazole only), N = 14

Structure (SMILES): O=C(CCCCCCC(=O)Nc1ccccc1)NO [vorinostat, reference compound]
asymptomatic hypophosphatemia reported with single agent ([1]; review of toxicities of HDAC inhibitors): 5%

Fractional excretion of phosphate ([4]; Subj nr 00005, day 54, extension phase): 5.3 (day 54) %
Fractional excretion of phosphate ([4]; Subj nr 00005, day 61, extension phase): 3.2 (day 61) %
Fractional excretion of phosphate ([4]; Subj nr 00007, day 70, extension phase): 19.4 (day 70) %
Fractional excretion of phosphate ([4]; Subj nr 00007, day 77, extension phase): 19.0 (day 77) %
Fractional excretion of phosphate ([4]; Subj nr 00010, day 36, extension phase): 2.7 (day 36) %
Fractional excretion of phosphate ([4]; Subj nr 00010, day 43, extension phase): 8.9 (day 43) %
change in T max or half-life in the presence of ketoconazole [6, 12]: No substantial change
residual panobinostat in plasma prior to the day 8 dose ([6]; after 20 mg dose on day 1, LLOQ 0.5 ng/ml): No residual panobinostat was detectable
AUC0–∞ ratio (90% CI), panobinostat + ketoconazole / panobinostat alone [6, 12]: 1.8 (1.5–2.2)
C max ratio (90% CI), panobinostat + ketoconazole / panobinostat alone [6, 12]: 1.6 (1.2–2.2)
AUC0–∞ ratio (90% CI), panobinostat + ketoconazole / panobinostat alone [6, 13]: 1.8
C max ratio (90% CI), panobinostat + ketoconazole / panobinostat alone [6, 13]: 1.6
Tmax ([6]; human, plasma, oral, 20 mg): 1 h
half-life ([6]; human, plasma, oral, 20 mg): 840 min
AUC(0-inf) ([6]; human, plasma, po, 20 mg): 133 ng·h/mL
Cmax ([6]; human, plasma, po, 20 mg): 18.5 ng/mL
T max difference, panobinostat + ketoconazole vs panobinostat alone ([6]; median (minimum and maximum difference)): 0.0 (−2.5 to 3.0) h
CL/F ([6]; panobinostat 20 mg + ketoconazole 400 mg): 90.6 L/h
CL/F ([6]; panobinostat 20 mg alone): 150.3 L/h
contribution of CYP pathways to the overall metabolism ([8]; from fmCYP3A estimate): < 50%
fmCYP3A (fraction of panobinostat cleared by CYP3A) ([8]; in vivo): 0.4
Structure (SMILES): Cc1[nH]c2ccccc2c1CCNCc1ccc(/C=C/C(=O)NO)cc1 [Panobinostat]
share of oxidative metabolism mediated by CYP3A4 [2]: 70–98%
mean QTc increase at any moment compared with baseline ([3]; core phase (15 days; panobinostat 20 mg days 1 and 8, ketoconazole days 5–9)): below 5%
increases in QTc ≥ 60 ms compared with baseline ([3]; core phase, all three periods): No increases
Ectopic activity [3, 9]: 2 (14%) patients (%)
New QTcB >450 ms [3, 9]: 3 (21%) patients (%)
QTcB increase >60 ms [3, 9]: 0 patients (%)
ST segment depression [3, 9]: 0 patients (%)
Sinus bradycardia [3, 9]: 0 patients (%)
Sinus tachycardia [3, 9]: 0 patients (%)
T wave changes [3, 9]: 2 (14%) patients (%)
patients with other transient ECG abnormalities [3, 9]: 21%
Ectopic activity [3, 10]: 2 (14%) patients (%)
New QTcB >450 ms [3, 10]: 2 (14%) patients (%)
QTcB increase >60 ms [3, 10]: 0 patients (%)
ST segment depression [3, 10]: 2 (14%) patients (%)
Sinus bradycardia [3, 10]: 0 patients (%)
Sinus tachycardia [3, 10]: 2 (14%) patients (%)
T wave changes [3, 10]: 2 (14%) patients (%)
patients with other transient ECG abnormalities [3, 10]: 43%
adverse events categorized as grade 1 ([5]; core phase): 42.9 % of all events
adverse events categorized as grade 2 ([5]; core phase): 35.7 % of all events
anorexia, regardless of relationship to study drug ([5]; core phase, N = 14): 4 patients
diarrhea, regardless of relationship to study drug ([5]; core phase, N = 14): 5 patients
fatigue, regardless of relationship to study drug ([5]; core phase, N = 14): 2 patients
hypophosphatemia, regardless of relationship to study drug ([5]; core phase, N = 14): 3 patients
myalgia, regardless of relationship to study drug ([5]; core phase, N = 14): 3 patients
nausea, regardless of relationship to study drug ([5]; core phase, N = 14): 3 patients
vomiting, regardless of relationship to study drug ([5]; core phase, N = 14): 4 patients
asymptomatic hypophosphatemia of grade ≥ 2 ([5]; during the trial, nine out of fourteen patients): 64%
anorexia, regardless of relationship to study drug [5, 11]: 7 patients
diarrhea, regardless of relationship to study drug [5, 11]: 8 patients
fatigue, regardless of relationship to study drug [5, 11]: 7 patients
hypophosphatemia, regardless of relationship to study drug [5, 11]: 9 patients
vomiting, regardless of relationship to study drug [5, 11]: 8 patients
nausea, regardless of relationship to study drug ([5]; extension phase, single-agent panobinostat 20 mg oral MWF, 13 patients): 10 patients
neutropenia ([5]; panobinostat administered for a prolonged period (extension phase)): 2 patients
inter-individual variability in pharmacokinetics [7, 14]: 60%
intra-individual variability in pharmacokinetics [7, 14]: 30%
dose dependence of C max and AUC ([7]; two dose-escalation trials, dose between 20 and <60 mg): increase linearly with the dose
dose-limiting thrombocytopenia ([1]; patients with Hodgkin's lymphoma, dose escalation, of 13 patients): four
grade 3/4 thrombocytopenia ([1]; patients with Hodgkin's lymphoma, dose escalation): 10 out of 13

Structure (SMILES): CC(=O)N1CCN(c2ccc(OCC3COC(Cn4ccnc4)(c4ccc(Cl)cc4Cl)O3)cc2)CC1 (stereo not drawn) [ketoconazole, reference compound]
Ectopic activity [3, 15]: 1 (7%) patients (%)
New QTcB >450 ms [3, 15]: 2 (14%) patients (%)
Sinus tachycardia [3, 15]: 0 patients (%)
T wave changes [3, 15]: 1 (7%) patients (%)
patients with other transient ECG abnormalities [3, 15]: 21%
QTcB increase >30 ms ([3]; period 2 (ketoconazole only, day 5 until day 8), N = 14): 3 patients (%) and 3 (21%) patients (%)
